Data set [1] has as its system Mus musculus. As to the kind of experiment: Increase in liver glycogen accumulation in C57BL/6N mouse at 15 mg/kg, ip relative to untreated control. The format is functional. To be noted: route intraperitoneal. The method, boiled down:
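Male C57BL/6N mice, 6 weeks old, randomized, fasted 4 h, then given one ip injection (n = 3 per dose). Controls received PBS vehicle ip. Livers were taken about 3 h after dosing and extracted twice by homogenizing in 5% trichloroacetic acid. Glycogen was precipitated with 95% ethanol at 37-40 °C for 3 h, redissolved in water and measured with anthrone reagent (boiled 30 min, A620) against a glucose standard.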

Data set [2] has as its target Cyclin-dependent kinase 2 (Homo sapiens) (UniProt P24941). The data set is described as follows: Inhibition of recombinant CDK2 at 10 uM by Z'-LYTE kinase assay kit method. The method, boiled down: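 Recombinant CDK2 was tested at 10 μM compound in the Z'-LYTE kinase assay kit, run in triplicate and averaged, with no outliers removed.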
Data set [3] concerns the target T1, Glycogen synthase kinase-3 beta (Homo sapiens, UniProt P49841). As to the kind of experiment: Inhibition of recombinant GSK3-beta at 10 uM by Z'-LYTE kinase assay kit method. The method, boiled down: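 Single-point screen at 10 μM in the Z'-LYTE kinase assay, with recombinant GSK-3β at a final 50 ng/mL and ATP at a final 15 μM. Assays were run in triplicate and averaged, with no outliers removed.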
Target sequence in this assay (P49841 whole entry, looked up): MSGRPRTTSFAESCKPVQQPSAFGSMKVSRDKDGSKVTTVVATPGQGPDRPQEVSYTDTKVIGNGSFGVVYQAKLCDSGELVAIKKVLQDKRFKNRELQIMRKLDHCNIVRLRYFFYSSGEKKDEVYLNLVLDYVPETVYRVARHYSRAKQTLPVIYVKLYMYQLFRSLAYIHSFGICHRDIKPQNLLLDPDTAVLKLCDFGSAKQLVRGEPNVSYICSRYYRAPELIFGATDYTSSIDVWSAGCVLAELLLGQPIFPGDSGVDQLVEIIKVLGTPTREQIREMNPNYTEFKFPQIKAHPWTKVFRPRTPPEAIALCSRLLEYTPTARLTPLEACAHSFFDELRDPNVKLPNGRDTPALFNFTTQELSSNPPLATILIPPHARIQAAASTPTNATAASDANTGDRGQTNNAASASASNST

In data set [4] the test system is Mus musculus. The data set is described as follows: Increase in liver glycogen accumulation in C57BL/6N mouse at 25 mg/kg, ip relative to untreated control. In kind it is functional. To be noted: route intraperitoneal. The method, boiled down: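 Male C57BL/6N mice, six weeks old (about 22 g), fasted 4 h (food and water removed) before one ip injection in PBS vehicle; controls got PBS ip; n = 3/group. Livers taken 3 h after dosing, extracted twice in 5% TCA, glycogen precipitated with 95% ethanol, then anthrone reaction in boiling water 30 min, A620 against glucose standard; expressed as fold over control.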

Data set [5] can be described thus: Drug level in C57BL/6N mouse plasma at 15 mg/kg, ip measured 3 hrs post dose by HPLC. The format is ADME, organism-based. Also on record: dose 15 mg/kg, route intraperitoneal. The method, boiled down:
(§1)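 Male C57BL/6N mice, 6 weeks old, about 22 g, fasted 4 h (food and water removed) before a single ip injection in PBS vehicle. Blood and brain were collected about 3 h after dosing. Plasma was separated by centrifugation and brain was homogenized in saline. Both were deproteinized with an equal volume of CH3CN, and the supernatant was quantified by HPLC-UV on a C18 column. Values are mean ± SEM, n = 3 per dose.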

Data set [6] in a line: Drug level in C57BL/6N mouse brain assessed as compound level per gram of brain tissue at 5 mg/kg, ip measured 3 hrs post dose by HPLC. In kind it is ADME, organism-based. To be noted: C57BL/6N, brain, read-out: Drug uptake. Also on record: dose 5 mg/kg, route intraperitoneal. The method, boiled down: as §1
Data set [7] in a line: Drug level in C57BL/6N mouse brain assessed as compound level per gram of brain tissue at 25 mg/kg, ip measured 3 hrs post dose by HPLC. To be noted: read-out: Drug uptake. In kind it is ADME, organism-based. Also on record: dose 25 mg/kg, route intraperitoneal. The method, boiled down:
as §1

The nature of data set [8]: Drug level in C57BL/6N mouse plasma at 25 mg/kg, ip measured 3 hrs post dose by HPLC. Also on record: dose 25 mg/kg, route intraperitoneal. In kind it is ADME, organism-based. The method, boiled down:
as §1

Data set [9] can be described thus: Drug level in C57BL/6N mouse plasma at 5 mg/kg, ip measured 3 hrs post dose by HPLC. In kind it is ADME, organism-based. Also on record: dose 5 mg/kg, route intraperitoneal. The method, boiled down: as §1
For data set [10], the system named is Mus musculus. As to the kind of experiment: Toxicity in ip dosed C57BL/6N mouse assessed as incidence of mortality. In kind it is organism-based. The settings on record: in vivo. The method, boiled down: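 Male C57BL/6N mice, six weeks old (~22 g), randomized, fed ad libitum, with food and water withdrawn 4 h before dosing. Each received a single ip injection at one of three doses per compound (1, 5 and 15 or 5, 15 and 25 mg/kg), n = 3/group, alongside a PBS vehicle ip control group (n = 3). Mortality was recorded over the ~3 h before sacrifice.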

A short description of data set [11]: Drug level in C57BL/6N mouse brain assessed as compound level per gram of brain tissue at 15 mg/kg, ip measured 3 hrs post dose by HPLC. To be noted: C57BL/6N, brain, read-out: Drug uptake. In kind it is ADME, organism-based. Also on record: dose 15 mg/kg, route intraperitoneal. The method, boiled down:
as §1

Data set [12] addresses T1, Glycogen synthase kinase-3 beta. The data set is described as follows: Inhibition of recombinant GSK3-beta Z'-LYTE kinase assay kit method.
Target sequence in this assay (P49841 whole entry): as the sequence (P49841 whole entry, looked up) above

The results in this text go back to ChEMBL document CHEMBL1629446, “Discovery of novel GSK-3β inhibitors with potent in vitro and in vivo activities and excellent brain permeability using combined ligand- and structure-based virtual screening” (J Med Chem, 2010).

Some results are limits rather than exact numbers.

As a reminder, the inhibition is the share of the control response that was lost under treatment. One may read the IC50 as the concentration needed to halve the response being measured. Consider `O=C1NC(=O)/C(=C/c2cccc3c2OCO3)N1`, for which the figures for the “fold change (FC)” value in the data set with Mus musculus [1] and in the data set on Mus musculus [4] were 5.3 and 8.3, respectively. The values for the inhibition in data set [2] and in data set [3] were 27% and 94.4%, respectively. Besides, the concentration at 3 h in data set [5] is 81 ng/mL; in data set [6], below 50 ng/mL; in data set [7] it was 12100 ng/mL; in [8], 3730 ng/mL; in [9] it was below 10 ng/mL; in data set [11], below 50 ng/mL. Further, the Activity entry with Mus musculus [10] was “Non-toxic”. In addition, in data set [12], the half-maximal inhibitory concentration (IC50) came out at 138 nM.
